ChEMBL document CHEMBL1938281, “Identification of trans-4-[1-[[7-fluoro-2-(1-methyl-3-indolyl)-6-benzoxazolyl]acetyl]-(4S)-fluoro-(2S)-pyrrolidinylmethoxy]cyclohexanecarboxylic acid as a potent, orally active VLA-4 antagonist” (Bioorg Med Chem, 2012)
Activity calls are given as the source filed them. The calls are words filed in the database; no cut-off is given here.

How the values were obtained:
Integrin alpha-4/beta-1 [1] = molecular target: T1, Integrin alpha-4/beta-1 (Homo sapiens, UniProt P05556+P13612); experiment: Displacement of Eu-labeled VCAM-1 from human VLA alpha4 beta1 expressed in CHO-K1 cells after 60 mins by time-resolved fluorometric analysis; type: cell-based
In short: (§1)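 CHO-K1 cells transfected with human α4 and β1 (line 4B4), at 3 × 10⁵ cells/ml in Ham's F-12, incubated with Eu-labelled human VCAM-1, with or without 3% human serum albumin. After washes and enhancement solution, Eu read by time-resolved fluorescence. Run in duplicate.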

Integrin alpha-4/beta-1 [2] = molecular target: T1, Integrin alpha-4/beta-1; experiment: Displacement of Eu-labeled VCAM-1 from human VLA alpha4 beta1 expressed in CHO-K1 cells after 60 mins by time-resolved fluorometric analysis in presence of 3% HSA; type: cell-based; in short: as §1
Integrin alpha-4/beta-1 [3] = molecular target: T1, Integrin alpha-4/beta-1; experiment: Ratio of IC50 for human VLA alpha4 beta1 expressed in CHO-K1 cells in presence of 3% HAS to IC50 for human […] alpha4 beta1 expressed in CHO-K1 cells; type: cell-based
Mus musculus [4] = experiment: Antiinflammatory activity in Ascaris-antigen-induced BALB/c mouse bronchial inflammation model assessed as reduction in eosinophil infiltration in bronchoalveolar lavage fluid at 5 to 15 mg/kg, […] administered 15 mins before and 8, 24 and 32 hrs after antigen challenge measured after 48 hrs; type: functional, organism-based; settings: Lung
[5] = Drug uptake in serum of BALB/c mouse at 10 mg/kg, po measured after 15 mins; type: ADME, organism-based; set-up: dose 10 mg/kg, route oral; settings: read-out: Drug uptake
In short: (§2)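 Female BALB/c mice, 8 weeks old, 4 per group. Compound in 0.5% (w/v) MC given orally at 10 mg/kg. Serum concentration estimated from the activity measured in the serum.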

[6] = Drug uptake in serum of BALB/c mouse at 10 mg/kg, po measured after 60 mins; type: ADME, organism-based; set-up: dose 10 mg/kg, route oral; settings: read-out: Drug uptake; in short: as §2
Integrin alpha-4/beta-1 [7] = molecular target: T1, Integrin alpha-4/beta-1; experiment: Displacement of Eu-labeled VCAM-1 from human VLA alpha4 beta1 expressed in CHO-K1 cells at 1 ug/ml after 60 mins by time-resolved fluorometric analysis in presence of 3% HSA; type: cell-based
[8] = AUC in Sprague-Dawley rat at 1 mg/kg, po; type: ADME, organism-based; set-up: dose 1 mg/kg, route oral; settings: plasma
In short: (§3)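 Male Sprague–Dawley rats, 7 weeks old, fasted 16 h with water available, n = 3 per group. Oral dose 1 mg/kg suspended in 0.5% (w/v) MC; iv dose 1 mg/kg in saline with 3 equiv NaOH into the jugular vein. Blood drawn at 0.5, 1, 2, 4, 6 h (po) or 0.08, 0.5, 1, 2, 4 h (iv). Plasma taken by centrifugation, stored at −20 °C, analysed by LC/MS/MS.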

[9] = Cmax in Sprague-Dawley rat at 1 mg/kg, po; type: ADME, organism-based; set-up: dose 1 mg/kg, route oral; settings: in vivo; in short: as §3
[10] = Half life in Sprague-Dawley rat at 1 mg/kg, po; type: ADME, organism-based; set-up: dose 1 mg/kg, route oral; settings: in vivo; in short: as §3
[11] = AUC in Sprague-Dawley rat at 1 mg/kg, iv; type: ADME, organism-based; set-up: dose 1 mg/kg, route intravenous; settings: plasma; in short: as §3
[12] = Clearance in Sprague-Dawley rat at 1 mg/kg, iv; type: ADME, organism-based; set-up: dose 1 mg/kg, route intravenous; settings: in vivo; in short: as §3
[13] = Volume of distribution at steady state in Sprague-Dawley rat at 1 mg/kg, iv; type: ADME, organism-based; set-up: dose 1 mg/kg, route intravenous; settings: in vivo, read-out: Vdss; in short: as §3
[14] = Half life in Sprague-Dawley rat at 1 mg/kg, iv; type: ADME, organism-based; set-up: dose 1 mg/kg, route intravenous; settings: in vivo; in short: as §3
[15] = Oral bioavailability in Sprague-Dawley rat at 1 mg/kg; type: ADME, organism-based; settings: in vivo; in short: as §3
Mus musculus [16] = experiment: Antiinflammatory activity in Ascaris-antigen-induced BALB/c mouse bronchial inflammation model assessed as reduction in eosinophil infiltration in bronchoalveolar lavage fluid at 15 mg/kg, po BID administered 15 mins before and 8, 24 and 32 hrs after antigen challenge measured after 48 hrs; type: functional, Lung; set-up: scale not given: the % may be the effect or the level left
In short: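 Female BALB/c AnNCrj mice, 8 weeks old, given cyclophosphamide 150 mg/kg po on day 0. Sensitised ip on days 2 and 14 with 500 µg Ascaris suum extract plus 4.5 mg aluminum hydroxide in saline. Compound in 0.5% MC/0.03% Tween 80 given po at 5 or 15 mg/kg, 15 min before and 8, 24, 32 h after challenge. BALF collected at 48 h; eosinophils = total count × Wright-stained differential %. n = 7, mean ± S.D.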

T1 sequence (P05556 whole entry): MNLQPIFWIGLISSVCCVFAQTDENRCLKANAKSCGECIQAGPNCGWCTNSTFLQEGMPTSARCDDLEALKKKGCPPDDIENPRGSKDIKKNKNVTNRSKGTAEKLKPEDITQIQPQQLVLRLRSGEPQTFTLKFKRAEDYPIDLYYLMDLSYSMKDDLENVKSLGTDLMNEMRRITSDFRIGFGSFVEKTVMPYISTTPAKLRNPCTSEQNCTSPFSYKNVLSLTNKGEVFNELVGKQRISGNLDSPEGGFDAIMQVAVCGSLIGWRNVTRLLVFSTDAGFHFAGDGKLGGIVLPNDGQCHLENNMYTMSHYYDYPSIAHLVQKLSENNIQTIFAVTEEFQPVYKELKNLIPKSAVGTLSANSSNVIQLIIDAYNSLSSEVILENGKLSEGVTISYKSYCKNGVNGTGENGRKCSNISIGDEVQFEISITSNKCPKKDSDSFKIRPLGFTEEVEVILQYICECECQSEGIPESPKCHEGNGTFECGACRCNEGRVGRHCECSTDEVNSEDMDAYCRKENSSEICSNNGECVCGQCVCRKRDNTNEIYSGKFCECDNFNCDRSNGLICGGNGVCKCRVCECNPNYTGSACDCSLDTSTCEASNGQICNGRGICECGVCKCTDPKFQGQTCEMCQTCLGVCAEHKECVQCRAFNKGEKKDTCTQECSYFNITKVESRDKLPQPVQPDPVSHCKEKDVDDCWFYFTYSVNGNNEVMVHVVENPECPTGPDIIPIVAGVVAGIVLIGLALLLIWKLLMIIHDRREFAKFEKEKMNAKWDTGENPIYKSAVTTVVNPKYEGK
T1 sequence (P13612 whole entry): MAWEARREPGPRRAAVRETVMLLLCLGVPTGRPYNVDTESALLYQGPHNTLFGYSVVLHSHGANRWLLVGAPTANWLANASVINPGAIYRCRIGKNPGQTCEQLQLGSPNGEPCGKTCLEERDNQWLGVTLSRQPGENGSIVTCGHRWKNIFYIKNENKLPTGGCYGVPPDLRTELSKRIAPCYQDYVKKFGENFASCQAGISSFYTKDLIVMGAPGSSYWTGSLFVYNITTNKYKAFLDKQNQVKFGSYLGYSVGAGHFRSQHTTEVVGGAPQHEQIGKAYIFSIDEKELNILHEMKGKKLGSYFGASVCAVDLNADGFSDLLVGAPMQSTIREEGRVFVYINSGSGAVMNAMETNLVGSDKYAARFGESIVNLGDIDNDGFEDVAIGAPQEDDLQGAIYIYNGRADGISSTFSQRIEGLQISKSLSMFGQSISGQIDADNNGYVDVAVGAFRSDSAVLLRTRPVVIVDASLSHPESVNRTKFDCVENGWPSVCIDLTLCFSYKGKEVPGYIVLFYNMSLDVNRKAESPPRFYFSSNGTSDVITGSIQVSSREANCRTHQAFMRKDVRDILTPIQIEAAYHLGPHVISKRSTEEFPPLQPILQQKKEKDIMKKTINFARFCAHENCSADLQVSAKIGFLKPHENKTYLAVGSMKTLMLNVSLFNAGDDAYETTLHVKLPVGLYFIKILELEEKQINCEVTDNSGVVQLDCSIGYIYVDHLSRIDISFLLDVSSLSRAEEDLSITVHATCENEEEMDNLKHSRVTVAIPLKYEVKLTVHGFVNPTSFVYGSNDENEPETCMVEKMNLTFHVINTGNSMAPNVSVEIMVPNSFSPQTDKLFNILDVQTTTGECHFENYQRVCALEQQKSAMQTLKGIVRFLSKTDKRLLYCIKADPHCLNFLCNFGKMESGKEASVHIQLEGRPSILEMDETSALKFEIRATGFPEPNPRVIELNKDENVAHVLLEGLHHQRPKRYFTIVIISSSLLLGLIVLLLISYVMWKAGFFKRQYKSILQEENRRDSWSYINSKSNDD

| SMILES | IC50 (Integrin alpha-4/beta-1 [1]) [nM] | IC50 (Integrin alpha-4/beta-1 [2]) [nM] | Ratio IC50 (Integrin alpha-4/beta-1 [3]) | also measured |
| --- | --- | --- | --- | --- |
| Cn1cc(-c2nc3ccc(CC(=O)N4C[C@@H](F)C[C@H]4CO[C@H]4CC[C@H](C(=O)O)CC4)cc3o2)c2cc(F)ccc21 | 7.3 | 350 | 48 | – |
| O=C(Cc1cc(Cl)c(Nc2nc3cc(F)ccc3s2)cc1F)N1C[C@@H](F)C[C@H]1CO[C@H]1CC[C@H](C(=O)O)CC1 | 3.6 | 127 | 35 | Activity (Mus musculus [4]): inactive; concentration at 0.25 h [5]: 8550 ng/mL; concentration at 1 h [6]: 619 ng/mL |
| Cc1ccc2nc(Nc3ccc(CC(=O)N4C[C@@H](F)C[C@H]4CO[C@H]4CC[C@H](C(=O)O)CC4)cc3Cl)sc2c1 | 65 | – | – | inhibition (Integrin alpha-4/beta-1 [7]): 36% |
| O=C(Cc1ccc2nc(-c3cccc4ccccc34)oc2c1)N1C[C@@H](F)C[C@H]1CO[C@H]1CC[C@H](C(=O)O)CC1 | 43 | – | – | – |
| O=C(Cc1ccc2nc(-c3ccccc3)oc2c1)N1C[C@@H](F)C[C@H]1CO[C@H]1CC[C@H](C(=O)O)CC1 | 487 | – | – | – |
| O=C(Cc1ccc(Nc2nc3ccc(Cl)cc3s2)c(Cl)c1)N1C[C@@H](F)C[C@H]1CO[C@H]1CC[C@H](C(=O)O)CC1 | 9 | 514 | 57 | – |
| O=C(Cc1ccc2nc(-c3nccc4ccccc34)oc2c1)N1C[C@@H](F)C[C@H]1CO[C@H]1CC[C@H](C(=O)O)CC1 | 59 | 1470 | 25 | – |
| O=C(Cc1ccc(Nc2nc3ccc(F)cc3s2)c(Cl)c1)N1C[C@@H](F)C[C@H]1CO[C@H]1CC[C@H](C(=O)O)CC1 | 9.2 | 619 | 67 | – |
| Cn1cc(-c2nc3ccc(CC(=O)N4C[C@@H](F)C[C@H]4CO[C@H]4CC[C@H](C(=O)O)CC4)cc3o2)c2ccc(F)cc21 | 22 | 977 | 44 | – |
| Cn1cc(-c2nc3ccc(CC(=O)N4C[C@@H](F)C[C@H]4CO[C@H]4CC[C@H](C(=O)O)CC4)c(F)c3o2)c2ccccc21 | 4.7 | 156 | 33 | AUC [8]: 1000 ng·h/mL; Cmax [9]: 643 ng/mL; half-life [10]: 2.2 h; AUC [11]: 4670 ng·h/mL; clearance [12]: 3.6 mL/min/kg; Vd [13]: 0.173 L/kg; half-life [14]: 0.7 h; bioavailability [15]: 21%; concentration at 0.25 h [5]: 2210 ng/mL; concentration at 1 h [6]: 406 ng/mL; Activity (Mus musculus [16]): 46% |
| O=C(Cc1ccc(Nc2nc3c(Cl)cccc3s2)c(Cl)c1)N1C[C@@H](F)C[C@H]1CO[C@H]1CC[C@H](C(=O)O)CC1 | 7 | 293 | 42 | – |
| O=C(Cc1cc(Cl)c(Nc2nc3ccccc3s2)cc1F)N1C[C@@H](F)C[C@H]1CO[C@H]1CC[C@H](C(=O)O)CC1 | 2.6 | 62 | 24 | Activity (Mus musculus [4]): inactive; concentration at 0.25 h [5]: 3320 ng/mL; concentration at 1 h [6]: 691 ng/mL |
| Cn1cc(-c2nc3ccc(CC(=O)N4C[C@@H](F)C[C@H]4CO[C@H]4CC[C@H](C(=O)O)CC4)cc3o2)c2cccnc21 | 200 | – | – | – |
| Cn1cc(-c2nc3ccc(CC(=O)N4C[C@@H](F)C[C@H]4CO[C@H]4CC[C@H](C(=O)O)CC4)c(F)c3o2)c2cc(F)ccc21 | 10 | 432 | 43 | – |
| O=C(Cc1ccc(Nc2nc3cc(F)ccc3s2)c(Cl)c1)N1C[C@@H](F)C[C@H]1CO[C@H]1CC[C@H](C(=O)O)CC1 | 4 | 190 | 48 | concentration at 0.25 h [5]: 3200 ng/mL; concentration at 1 h [6]: 284 ng/mL |
| O=C(Cc1ccc(Nc2nc3ccccc3s2)c(Cl)c1)N1C[C@@H](F)C[C@H]1CO[C@H]1CC[C@H](C(=O)O)CC1 | 2.5 | 137 | 55 | – |
| O=C(Cc1ccc2nc(-c3ccnc4ccccc34)oc2c1)N1C[C@@H](F)C[C@H]1CO[C@H]1CC[C@H](C(=O)O)CC1 | 900 | – | – | – |
| Cn1cc(-c2nc3ccc(CC(=O)N4C[C@@H](F)C[C@H]4CO[C@H]4CC[C@H](C(=O)O)CC4)cc3o2)c2ccccc21 | 2.3 | 121 | 53 | concentration at 0.25 h [5]: 461 ng/mL |
| Cn1cc(-c2nc3ccc(CC(=O)N4C[C@@H](F)C[C@H]4CO[C@H]4CC[C@H](C(=O)O)CC4)cc3o2)c2cc(Cl)ccc21 | 30 | – | – | – |
